Published values pooled from the literature.
Compare with care: the assays were run in different laboratories.
ABCB1: ATP-dependent translocase ABCB1 (ABCB1, Homo sapiens, UniProt P08183)

| SMILES | target | test | system | conditions | measurement | result |
| --- | --- | --- | --- | --- | --- | --- |
| CC[C@H](C)C(=O)N1CCC(NC(=O)Nc2ccc(OC(F)(F)F)c(F)c2)CC1 | ABCB1 | transporter efflux, inhibitor, fluorescence | – | 10 µM | inhibition | < 25% |
| COCCc1ccc(OCC(O)CNC(C)C)cc1 (stereo not drawn) | ABCB1 | – | MDCK-MDR1 | 5 µM | Papp A→B | 32.1 ×10⁻⁶ cm/s |
| Cc1cc(Nc2ncnc3ccc(NC4=NC(C)(C)CO4)cc23)ccc1Oc1ccn2ncnc2c1 | ABCB1 | – | MDCK-MDR1, Caco-2 | 1 µM, 1 h, pH 7.4 | efflux ratio | 9.48 |
| C[C@]12CCCN1CC1=NNC(=O)c3cc(F)cc4[nH]c2c1c34 | ABCB1 | – | MDCK-MDR1 | 10 µM | Papp B→A | 41.2 ×10⁻⁶ cm/s |
| O=C(O)CSc1nnc(Br)n1-c1ccc(C2CC2)c2ccccc12 | Multidrug and toxin extrusion protein 2 (SLC47A2, Homo sapiens, UniProt Q86VL8) | transporter uptake, inhibitor | HEK293 | 100 µM, 2 min | inhibition | -9% |
| Cc1ccc(C(=O)N2CCOC[C@H]2Cc2cccc(-n3nccn3)c2)c(-n2nccn2)c1 | Cytochrome P450 2A6 (CYP2A6, Homo sapiens, UniProt P11509) | enzyme activity, inhibitor | human, liver microsomes | 100 µM | inhibition | 19% |
| C[C@H]1O[C@@H](O[C@H]2[C@@H](O)C[C@H](O[C@H]3[C@@H](O)C[C@H](O[C@H]4CC[C@@]5(C)[C@H](CC[C@@H]6[C@@H]5C[C@@H](O)[C@]5(C)[C@@H](C7=CC(=O)OC7)CC[C@]65O)C4)O[C@@H]3C)O[C@@H]2C)C[C@H](O)[C@@H]1O | ABCB1 | – | human, plasma | oral, 0.5 mg | Cmax | 1.99 ng/mL |
| C=C[C@H]1C[N@@]2CC[C@H]1C[C@@H]2[C@@H](O)c1ccnc2ccc(OC)cc12 | ABCB1 | – | MDCK-MDR1 | 5 µM | Papp A→B | 13.1 ×10⁻⁶ cm/s |
| CC1(C)CCC2(CC1)N[C@@H](C(=O)N[C@@H]1CC[C@@H](C(N)=O)OC1)[C@H](c1ccnc(Cl)c1F)[C@]21C(=O)Nc2cc(Cl)ccc21 | ABCB1 | – | Caco-2 | 1 µM, 2 h | efflux ratio | 16.1 |
